Screens from PubChem.
KDM4C inh = KDM4C (human) demethylase inhibition. Q9H3R0. GST-KDM4C 2-372, H3K9me3 peptide, LANCE TR-FRET. inhibition, % at 12.5 µM. 96,000 compounds, 0.15% hits. AID 720574;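 active means mean replicate inhibition above about 25%, with at least 55% of replicates also reaching it, limit read from the data, passing the limit was not always enough; inconclusive means only one of those two conditions met; inactive means neither condition met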
Target sequence (Q9H3R0 2-372 limits assumed): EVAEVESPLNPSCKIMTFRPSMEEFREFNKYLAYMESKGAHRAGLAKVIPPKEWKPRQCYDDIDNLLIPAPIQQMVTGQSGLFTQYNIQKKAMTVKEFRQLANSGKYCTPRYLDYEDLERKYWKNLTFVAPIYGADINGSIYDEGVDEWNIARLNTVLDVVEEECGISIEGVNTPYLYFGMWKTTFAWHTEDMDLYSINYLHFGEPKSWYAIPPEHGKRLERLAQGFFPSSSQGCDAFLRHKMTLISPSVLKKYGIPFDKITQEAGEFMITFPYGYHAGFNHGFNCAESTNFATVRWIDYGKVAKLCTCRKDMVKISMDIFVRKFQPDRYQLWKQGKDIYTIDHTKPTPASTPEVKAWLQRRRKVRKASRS
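Compound: one test concentration per compound; Material: GST-GASC-1 enzyme fragment 2-372; Amount: GASC-1 enzyme at 10 nM final in reaction; Also added: H3K9me3 peptide substrate, Fe(II), 2-oxoglutarate; Technique: LANCE TR-FRET; Times: 30 min demethylation and 1 h detection at room temperature.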
Pf Dd2 growth = P. falciparum Dd2 growth inhibition | activity change, % at 10 µM | 94,000 compounds, 2.3% hits | AID 1159554 | SYBR Green, 72 h; stronger effect = lower value; in the data active means activity change below about -80%; inconclusive means no clear call, values can overlap the other calls
IDH1 mut inh = IDH1 R132H (human) inhibition | 70,000 compounds, 0.18% hits | inhibition, % at 10 µM | IDH1 R132H reductase, diaphorase/resazurin fluorescence, 60 min; in the data active means inhibition above about 34%; inconclusive means no clear call, values can overlap the other calls; inactive means below about 11%
Target sequence (O75874 whole entry R132H): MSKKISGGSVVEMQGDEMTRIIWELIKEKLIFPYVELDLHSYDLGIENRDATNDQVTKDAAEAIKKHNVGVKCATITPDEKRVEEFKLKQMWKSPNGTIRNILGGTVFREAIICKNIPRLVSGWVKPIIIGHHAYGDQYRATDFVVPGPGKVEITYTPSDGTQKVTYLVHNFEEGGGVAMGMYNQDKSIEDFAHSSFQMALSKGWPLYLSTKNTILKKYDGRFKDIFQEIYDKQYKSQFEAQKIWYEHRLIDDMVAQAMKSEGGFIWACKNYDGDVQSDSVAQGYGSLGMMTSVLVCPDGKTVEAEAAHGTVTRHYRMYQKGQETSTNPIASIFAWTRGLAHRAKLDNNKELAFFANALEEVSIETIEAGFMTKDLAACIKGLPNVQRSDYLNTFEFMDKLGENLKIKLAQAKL
T cruzi growth-1 = blocks T. cruzi growth in NIH3T3 culture | T. cruzi beta-gal in NIH3T3, GalScreen luminescence, 90 h | inhibition, % at 8.34 µM | 77,000 compounds, 5.9% hits | AID 624255;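 active means mean inhibition above about 93%, with at least 55% of replicates each passing it, limit read from the data, passing the limit was not always enough; inconclusive means only one of those two conditions holds; inactive means neither condition holds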
T cruzi growth-2 = blocks T. cruzi growth in NIH3T3 host cells | 5,600 compounds, 72% hits | shares compounds with T cruzi growth-1 | AID 651739 | T. cruzi beta-gal in NIH3T3, GalScreen luminescence, 90 h | inhibition, % at 8.35 µM;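 active means mean replicate inhibition above about 95% and at least 55% of replicates individually reaching it, limit read from the data; inconclusive means only one of the two criteria is met; inactive means neither criterion is met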
T cruzi growth-3 = Trypanosoma cruzi proliferation inhibition; inhibition, % at 2.09 µM; 5,600 compounds, 21% hits; AID 651740; shares compounds with T cruzi growth-1; T. cruzi beta-gal in NIH3T3, GalScreen luminescence, 90 h;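 active means mean inhibition above about 95%, with at least 55% of replicates also reaching it, limit read from the data; inconclusive means meets just one of the two conditions; inactive means meets neither condition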
3T3 cytotox = NIH/3T3 (mouse) viability loss | 5,600 compounds, 14% hits | NIH/3T3 viability, CellTiter-Glo ATP luminescence, 90 h | AID 651742 | shares compounds with T cruzi growth-1 | cytotoxicity (signal decrease), % at 8.35 µM;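 active means mean signal decrease across replicates above about 35% based on untreated-well scatter, with enough replicates individually passing, limit read from the data; inconclusive means no rule stated though some were filed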
NIH3T3 tox 2 = cytotoxicity in mouse NIH/3T3 fibroblasts. shares compounds with T cruzi growth-1. NIH/3T3 viability, CellTiter-Glo ATP luminescence, 90 h. inhibition, % at 24.9 µM. 5,600 compounds, 56% hits;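 active means mean loss of cell viability signal at or above a set limit, and enough replicates individually reaching it; inconclusive means meets only the mean limit or only the replicate share; inactive means meets neither condition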
A number is an active result; 0 = inactive; ? = inconclusive; - = not tested or not shown. The list is not random: actives were taken first. Their share in the collection is about 5.9%.

SMILES | KDM4C inh | Pf Dd2 growth | IDH1 mut inh | T cruzi growth-1 | T cruzi growth-2 | T cruzi growth-3 | 3T3 cytotox | NIH3T3 tox 2
Cc1ccc(S(=O)(=O)Nc2ccc3c(c2)C(=O)N([C@@H](C)CO)C[C@@H](C)[C@@H](CN(C)S(=O)(=O)c2ccccc2)OCCCC[C@H](C)O3)cc1 | - | 0 | 0 | 97.4 | 102.2 | 0 | 0 | 0
Cc1c(NC(=O)CN(c2cccc(Cl)c2Cl)S(C)(=O)=O)cccc1[N+](=O)[O-] | - | - | 0 | - | - | - | - | -
O=C(C[C@@H]1CC[C@@H]2[C@H](COC[C@@H](O)CN2Cc2cccc(C(F)(F)F)c2)O1)NCc1ccc(Cl)cc1 | 0 | 0 | - | 155 | 0 | 0 | 0 | ?
C[C@@H]1CN([C@H](C)CO)C(=O)Cc2cc(NC(=O)Nc3cccc4ccccc34)ccc2O[C@@H]1CN(C)Cc1ccc2c(c1)OCO2 | 0 | 0 | - | 103 | 107 | 0 | ? | 72
O=C(CSc1nnc(-c2ccccc2Cl)o1)c1cc2ccccc2oc1=O | - | - | 0 | - | - | - | - | -
CNC[C@H]1Oc2ncc(C#CCC(C)C)cc2C(=O)N([C@H](C)CO)C[C@H]1C | 0 | 0 | 0 | 105.1 | 105.8 | 0 | 0 | 0
O=C(NCCN1CCCCC1)[C@@H]1[C@@H](CO)[C@@H]2Cn3c(cccc3=O)[C@H]1N2C(=O)C1CCCCC1 | 0 | 0 | - | 0 | - | - | - | -
CC(C)CC#Cc1ccc2c(c1)O[C@@H](CN(C)C(=O)Cc1ccncc1)[C@H](C)CN([C@@H](C)CO)S2(=O)=O | 0 | -82.1 | 0 | 99.8 | 98.5 | 0 | 0 | 0
COc1cccc(S(=O)(=O)N2CCCCN3[C@H](CO)[C@H](c4ccc(-c5cccnc5)cc4)[C@H]3C2)c1 | 0 | 0 | - | 109.8 | 97.4 | 0 | 0 | 34.9
COc1cccc(NC(=O)N(C)C[C@@H]2Oc3cc(C#Cc4ccc(F)cc4)ccc3S(=O)(=O)N([C@@H](C)CO)C[C@@H]2C)c1 | 0 | -86 | - | 98 | 102 | 107 | 45 | 0
C[C@@H]1CN([C@H](C)CO)C(=O)c2cccc(NS(=O)(=O)c3ccc(Cl)cc3)c2O[C@H]1CN(C)Cc1ccc(Oc2ccccc2)cc1 | 0 | 0 | 0 | ? | 110 | 0 | 0 | 0
O=C(c1cccc(F)c1)N1CCCCN2[C@@H](CO)[C@H](c3ccc(C#CC4(O)CCCC4)cc3)[C@@H]2C1 | 0 | 0 | - | ? | 0 | 0 | 0 | ?
C[C@@H]1CN([C@H](C)CO)C(=O)c2cc(NS(=O)(=O)c3ccc(Cl)cc3)ccc2O[C@@H](C)CCCCO[C@H]1CN(C)S(=O)(=O)c1ccc(F)cc1 | 0 | 0 | 0 | 103 | 100 | 110 | 0 | 0
CC(C)C#Cc1ccc([C@H]2[C@H]3CN(S(=O)(=O)Cc4ccccc4)CCCCN3[C@H]2CO)cc1 | 0 | 0 | - | 110.1 | 105.8 | 0 | 0 | 0
CCCC#Cc1cnc2c(c1)C(=O)N([C@@H](C)CO)C[C@@H](C)[C@@H](CN(C)S(=O)(=O)c1cccc(OC)c1)O2 | 0 | 0 | - | 0 | - | - | - | -
O=C(Cc1ccccc1)N1CC[C@H]2[C@H](CO)Nc3ccc(C#Cc4ccccc4)cc3[C@H]21 | 0 | 0 | - | 119.4 | 104.6 | 0 | 0 | 74.7
C[C@H](CO)N1C[C@H](C)[C@@H](CN(C)Cc2ccc(C(F)(F)F)cc2)Oc2ccc(NC(=O)Cc3cn(C)c4ccccc34)cc2CC1=O | 0 | 0 | 0 | 0 | - | - | - | -
CNC(=O)C[C@H]1CC[C@@H]2[C@@H](COc3ccc(NC(=O)c4ccc5c(c4)OCO5)cc3C(=O)N2C)O1 | 0 | 0 | - | 108 | 0 | 0 | 0 | 0
COc1ccccc1-c1ccc([C@@H]2[C@H](C#N)N(C(=O)C3CCC3)[C@H]2CO)cc1 | 0 | 0 | - | 0 | - | - | - | -
CCc1ccccc1NC(=O)CSc1ncnc2sc(C)c(C)c12 | - | - | 0 | - | - | - | - | -
COc1ccc(-c2ccc3c(c2)[C@H]2[C@H](CCN2C(=O)Cc2ccncc2)[C@H](CO)N3)cc1 | 0 | 0 | - | 0 | - | - | - | -
C[C@@H]1CN([C@H](C)CO)C(=O)c2cc(C#Cc3ccc(F)cc3)cnc2O[C@H]1CN(C)C(=O)Nc1ccc(F)cc1 | 0 | 0 | 0 | 0 | - | - | - | -
N#C[C@@H]1[C@H](c2ccc(C#CC3CCCCC3)cc2)[C@H](CO)N1C(=O)Cc1ccccn1 | 0 | 0 | - | 98 | 0 | 112 | 0 | 0
CS(=O)(=O)N(CC(=O)Nc1cccc(C(F)(F)F)c1)c1cc(Cl)c(Cl)cc1Cl | - | - | 0 | - | - | - | - | -
CC(C)CC#Cc1ccc2c(c1)O[C@@H](CN(C)C(=O)C1CCC1)[C@H](C)CN([C@@H](C)CO)S2(=O)=O | 0 | 0 | 0 | 106 | 97 | 104 | 0 | 42
SMILES | KDM4C inh | Pf Dd2 growth | IDH1 mut inh | T cruzi growth-1 | T cruzi growth-2 | T cruzi growth-3 | 3T3 cytotox | NIH3T3 tox 2
C[C@H](CO)N1C[C@H](C)[C@@H](CN(C)Cc2ccc(Oc3ccccc3)cc2)Oc2ccc(NC(=O)Cc3ccccc3)cc2C1=O | 0 | 0 | 0 | ? | 0 | 0 | 0 | 89.1
CCOc1c(OC)cc(Cl)cc1C1NC(=O)NC(C)=C1C(=O)Nc1ccccc1C(=O)OC (stereo not drawn) | - | - | 0 | - | - | - | - | -
CN1C(=O)c2cc(NC(=O)c3cccc(Cl)c3)ccc2OC[C@@H]2O[C@H](CC(=O)NC3CCCCC3)CC[C@@H]21 | 0 | 0 | - | 100 | 99 | 0 | 0 | 60
CC(C)CC#Cc1cnc2c(c1)C(=O)N([C@H](C)CO)C[C@@H](C)[C@H](CN(C)Cc1ccccc1F)O2 | 0 | 0 | 0 | ? | 106.2 | 0 | 0 | 76.2
CN(C)CC#Cc1ccc([C@@H]2[C@@H](CO)N3CCCCN(C(=O)Nc4ccccc4F)C[C@H]23)cc1 | 0 | 0 | - | 0 | - | - | - | -
C[C@H]1CN([C@@H](C)CO)C(=O)c2cccc(NS(=O)(=O)c3ccc(Cl)cc3)c2O[C@H]1CN(C)Cc1ccc(Oc2ccccc2)cc1 | 0 | 0 | - | 0 | - | - | - | -
COc1ccc2c3c([nH]c2c1)[C@H](CO)N(Cc1ccccc1)CC31CN(C(C)=O)C1 | 0 | 0 | - | - | - | - | - | -
COc1cccc(-c2ccc([C@H]3[C@@H](CO)N(C(=O)Cc4ccccc4)[C@H]3C#N)cc2)c1 | 0 | 0 | - | 97 | 96 | 99 | 0 | 37
CN(C)C(=O)c1ccc(-c2ccc3c(c2)[C@@H]2[C@@H](CCN2C(=O)c2ccccc2F)[C@H](CO)N3)cc1 | 0 | 0 | - | 0 | - | - | - | -
COCC(=O)N1[C@@H](C#N)[C@@H](c2ccc(C#CCC3CCCC3)cc2)[C@@H]1CO | 0 | 0 | - | ? | 99.0 | 0 | 0 | 102.7
CC(C)CC#Cc1cnc2c(c1)C(=O)N([C@@H](C)CO)C[C@@H](C)[C@@H](CN(C)Cc1ccc3c(c1)OCO3)O2 | 0 | 0 | 0 | 101 | 105 | 0 | 0 | 93
